In ChEMBL document CHEMBL5230168, “Design, synthesis, and biological evaluation of new arjunolic acid derivatives as anticancer agents” (RSC Med Chem, 2023):
pIC50: −log10 of the molar value. The source made the active and inactive calls. The calls are words filed in the database; no cut-off is given here.

Legend:
[1] = Toxicity in Balb/c mouse assessed as hypothermia at 50 to 100 mg/kg, ip measured upto 24 hrs by Irwin test; assay type: organism-based; conditions: in vivo, dose 50-100 mg/kg
In short: (§1)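 Irwin primary observation in female Balb/c mice aged 7–8 weeks, 3 per group. Single i.p. doses of 0.01, 0.1, 1, 5, 10, 50 and 100 mg kg−1 in 0.2% HPMC in saline; vehicle controls observed in parallel, non-blind. Standardized grid including rectal temperature and pupil diameter scored at 15, 30, 60, 120 and 180 min and 24 h, with continuous watch over 0–15 min.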

[2] = Toxicity in Balb/c mouse assessed as decreased reactivity to touch at 50 to 100 mg/kg, ip measured upto 24 hrs by Irwin test; assay type: organism-based; conditions: in vivo, dose 50-100 mg/kg; in short: as §1
[3] = Toxicity in Balb/c mouse assessed as piloerection at 50 to 100 mg/kg, ip measured upto 24 hrs by Irwin test; assay type: organism-based; conditions: in vivo, dose 50-100 mg/kg; in short: as §1
PANC-1 [4] = experiment: Induction of cell cycle arrest in human PANC-1 cells assessed as accumulation of cells at G0/G1 phase incubated for 24 hrs by PI staining based flow cytometric analysis; assay type: functional; conditions: dose 0.47-2.82 µM
PANC-1 [5] = experiment: Induction of apoptosis in human PANC-1 cells assessed as necrotic cells at 1.88 uM incubated for 24 hrs by Annexin V-FITC/PI staining based flow cytometric analysis (reference value: 3.9%); assay type: functional
In short: (§2)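 PANC-1 seeded at 2 × 10^5 cells/well, grown 24 h, then treated 24 h. PI added just before flow cytometry. Quadrant percentages given as mean ± SD of three experiments. Untreated control.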

PANC-1 [6] = experiment: Induction of apoptosis in human PANC-1 cells assessed as late apoptotic cells at 1.88 uM incubated for 24 hrs by Annexin V-FITC/PI staining based flow cytometric analysis (reference value: 1.1%); assay type: functional; in short: as §2
PANC-1 [7] = experiment: Synergistic cytotoxicity against human PANC-1 cells assessed as combination index at 0.94 uM incubated for 72 hrs in the presence of 47 uM gemcitabine by MTT assay; assay type: functional
PANC-1 [8] = experiment: Induction of apoptosis in human PANC-1 cells assessed as early apoptotic cells at 1.88 uM incubated for 24 hrs by Annexin V-FITC/PI staining based flow cytometric analysis (reference value: 5.2%); assay type: functional; in short: as §2
[9] = Toxicity in Balb/c mouse assessed as decrease of abdominal muscle tone at 50 to 100 mg/kg, ip measured upto 24 hrs by Irwin test; assay type: organism-based; conditions: in vivo, dose 50-100 mg/kg; in short: as §1
PANC-1 [10] = experiment: Induction of apoptosis in human PANC-1 cells assessed as appearance of apoptotic bodies at 0.47 to 2.82 uM incubated for 24 hrs by Hoechst 33342 staining based fluorescence microscopic analysis; assay type: functional, cell-based; conditions: dose 0.47-2.82 µM
In short: (§3)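 PANC-1 at 6500 cells/well, pre-incubated 24 h, then treated for 24 h. Washed with PBS and stained with Hoechst 33342 (1 μg mL−1 in PBS) 10 min at 37 °C in the dark. Nuclear morphology imaged by high-content fluorescence microscopy with a DAPI filter. Untreated cells as control.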

PANC-1 [11] = experiment: Induction of apoptosis in human PANC-1 cells assessed as early apoptotic cells at […] incubated for 24 hrs by Annexin V-FITC/PI staining based flow cytometric analysis (reference value: 5.2%); assay type: functional; in short: as §2
A549 = experiment: Cytotoxicity against human A549 cells assessed as inhibition of cell growth incubated for 72 hrs by MTT assay; assay type: functional, cell-based; conditions: A549, 72 h
In short: (§4)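 Cells seeded per well (HT-29 4500, PANC-1 4000, SK-MEL-28 3200, A375 1200, A549 2500, H2170 and BJ 10 000) and left 24 h. They were then exposed to increasing concentrations for 72 h and incubated 1 h with MTT 0.5 mg mL−1. Formazan was dissolved in DMSO and absorbance read at 550 nm. IC50 from three independent experiments. Final DMSO ≤0.5%.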

PANC-1 [12] = experiment: Induction of apoptosis in human PANC-1 cells assessed as late apoptotic cells at 2.82 uM incubated for 24 hrs by Annexin V-FITC/PI staining based flow cytometric analysis (reference value: 1.1%); assay type: functional; in short: as §2
PANC-1 [13] = experiment: Induction of apoptosis in human PANC-1 cells assessed as viable cells at 1.88 uM incubated for 24 hrs by Annexin V-FITC/PI staining based flow cytometric analysis (reference value: 89.8%); assay type: functional; conditions: read-out: Activity; in short: as §2
PANC-1 [14] = experiment: Induction of apoptosis in human PANC-1 cells assessed as necrotic cells at 0.94 uM incubated for 24 hrs by Annexin V-FITC/PI staining based flow cytometric analysis (reference value: 3.9%); assay type: functional; in short: as §2
[15] = Toxicity in Balb/c mouse assessed as tremor at 50 to 100 mg/kg, ip measured upto 24 hrs by Irwin test; assay type: organism-based; conditions: in vivo, dose 50-100 mg/kg; in short: as §1
[16] = Toxicity in Balb/c mouse assessed as decreased fear/startle at 50 to 100 mg/kg, ip measured upto 24 hrs by Irwin test; assay type: organism-based; conditions: in vivo, dose 50-100 mg/kg; in short: as §1
PANC-1 [17] = experiment: Induction of apoptosis in human PANC-1 cells assessed as viable cells at 0.94 uM incubated for 24 hrs by Annexin V-FITC/PI staining based flow cytometric analysis (reference value: 89.8%); assay type: functional; conditions: read-out: Activity; in short: as §2
[18] = Cytotoxicity against human BJ cells assessed as inhibition of cell growth incubated for 72 hrs by MTT assay; assay type: toxicity, cell-based; in short: as §4
PANC-1 [19] = experiment: Induction of apoptosis in human PANC-1 cells assessed as viable cells at […] incubated for 24 hrs by Annexin V-FITC/PI staining based flow cytometric analysis (reference value: 89.8%); assay type: functional; conditions: read-out: Activity; in short: as §2
[20] = Toxicity in Balb/c mouse assessed as occasional writhing at 0.01 to 10 mg/kg, ip measured upto 24 hrs by Irwin test; assay type: organism-based; conditions: in vivo, dose 0.01-10 mg/kg; in short: as §1
SK-MEL-28 = experiment: Cytotoxicity against human SK-MEL-28 cells assessed as inhibition of cell growth incubated for 72 hrs by MTT assay; assay type: functional, cell-based; conditions: SK-MEL-28, 72 h; in short: as §4
PANC-1 [21] = experiment: Induction of apoptosis in human PANC-1 cells assessed as viable cells at 2.82 uM incubated for 24 hrs by Annexin V-FITC/PI staining based flow cytometric analysis (reference value: 89.8%); assay type: functional; conditions: read-out: Activity; in short: as §2
PANC-1 [22] = experiment: Induction of apoptosis in human PANC-1 cells assessed as chromatin condensation at 0.47 to 2.82 uM incubated for 24 hrs by Hoechst 33342 staining based fluorescence microscopic analysis; assay type: functional, cell-based; conditions: dose 0.47-2.82 µM; in short: as §3
PANC-1 [23] = experiment: Induction of apoptosis in human PANC-1 cells assessed as late apoptotic cells at 0.94 uM incubated for 24 hrs by Annexin V-FITC/PI staining based flow cytometric analysis (reference value: 1.1%); assay type: functional; in short: as §2
PANC-1 [24] = experiment: Synergistic cytotoxicity against human PANC-1 cells assessed as combination index at 0.47 uM incubated for 72 hrs in the presence of 23.5 uM gemcitabine by MTT assay; assay type: functional
[25] = Toxicity in Balb/c mouse assessed as decrease of respiration at 50 to 100 mg/kg, ip measured upto 24 hrs by Irwin test; assay type: organism-based; conditions: in vivo, dose 50-100 mg/kg; in short: as §1
[26] = Toxicity in Balb/c mouse assessed as ptosis at 50 to 100 mg/kg, ip measured upto 24 hrs by Irwin test; assay type: organism-based; conditions: in vivo, dose 50-100 mg/kg; in short: as §1
PANC-1 [27] = experiment: Induction of cell cycle arrest in human PANC-1 cells assessed as accumulation of cells at G0/G1 phase at 1.88 uM incubated for 24 hrs by PI staining based flow cytometric analysis (Rvb= 51.8 %); assay type: functional
PANC-1 [28] = experiment: Cytotoxicity against human PANC-1 cells assessed as inhibition of cell growth incubated for 72 hrs by MTT assay; assay type: functional, cell-based; conditions: PANC-1, 72 h; in short: as §4

CCOC(=O)[C@]12CCC(C)(C)C[C@H]1C1=CC[C@@H]3[C@@]4(C)C(C=O)=C[C@@](C)(CO)[C@@H]4CC[C@@]3(C)[C@]1(C)CC2
Activity [1]: Toxic | Activity [2]: Toxic | Activity [3]: Toxic | Activity (PANC-1 [4]): Dose-Dependent Effect | Activity (PANC-1 [5]): 3.1% | Activity (PANC-1 [6]): 2.2% | CI (PANC-1 [7]): 0.86 | Activity (PANC-1 [8]): 7.5% | Activity [9]: Toxic | Activity (PANC-1 [10]): inactive | Activity (PANC-1 [11]): 4.9% | pIC50 (A549): 6.08 | Activity (PANC-1 [12]): 3.5% | viability at 1.88 µM (PANC-1 [13]): 87.3% | Activity (PANC-1 [14]): 2.6% | Activity [15]: Toxic | Activity [16]: Toxic | viability at 0.94 µM (PANC-1 [17]): 90.4% | IC50 at 72 h [18]: 3060 nM | viability (PANC-1 [19]): 91.7% | Activity [20]: Non-Toxic | pIC50 (SK-MEL-28): 6.24 | viability at 2.82 µM (PANC-1 [21]): 84.7% | Activity (PANC-1 [22]): inactive | Activity (PANC-1 [23]): 1.2% | CI (PANC-1 [24]): 0.98 | Activity [25]: Toxic | Activity [26]: Toxic | Activity (PANC-1 [27]): 70.2% | pIC50 (PANC-1 [28]): 6.33
